Experimental data taken from ChEMBL document CHEMBL3098102, “1,2,3-Triazole-derived naphthalimides as a novel type of potential antimicrobial agents: synthesis, antimicrobial activity, interaction with calf thymus DNA and human serum albumin” (Bioorg Med Chem Lett, 2014).
Values after ≈ are worked out from the molar mass of the structure shown. Active and inactive are the calls of the source. The calls are words filed in the database; no cut-off is given here.

How the values were obtained:
Aspergillus flavus [1] = experiment: Ratio of fluconazole MIC to compound MIC for Aspergillus flavus after 24 hrs by two-fold serial dilution method; format: functional
Saccharomyces cerevisiae = experiment: Antimicrobial activity against Saccharomyces cerevisiae by two-fold serial dilution method; format: functional
Method in brief: (§1)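 MIC read by broth microdilution in microdilution plates.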

Aspergillus flavus [2] = experiment: Antimicrobial activity against Aspergillus flavus after 24 hrs by two-fold serial dilution method; format: functional; method in brief: as §1
Candida albicans = experiment: Antimicrobial activity against Candida albicans after 24 hrs by two-fold serial dilution method; format: functional; method in brief: as §1
Shigella dysenteriae = experiment: Antimicrobial activity against Shigella dysenteriae after 24 hrs by two-fold serial dilution method; format: functional
Pseudomonas aeruginosa = experiment: Antimicrobial activity against Pseudomonas aeruginosa after 24 hrs by two-fold serial dilution method; format: functional; method in brief: as §1
Escherichia coli [3] = experiment: Antimicrobial activity against Escherichia coli DH52 after 24 hrs by two-fold serial dilution method; format: functional; settings: DH52, 24 h
[4] = Antimicrobial activity against Bacillus proteus after 24 hrs by two-fold serial dilution method; format: functional; method in brief: as §1
Micrococcus luteus = experiment: Antimicrobial activity against Micrococcus luteus ATCC 4698 after 24 hrs by two-fold serial dilution method; format: functional; settings: ATCC 4698, 24 h
Bacillus subtilis = experiment: Antimicrobial activity against Bacillus subtilis after 24 hrs by two-fold serial dilution method; format: functional; method in brief: as §1
Staphylococcus aureus [5] = experiment: Antimicrobial activity against methicillin-resistant Staphylococcus aureus N315 after 24 hrs by two-fold serial dilution method; format: functional; settings: N315, 24 h
Staphylococcus aureus [6] = experiment: Antimicrobial activity against Staphylococcus aureus ATCC 25923 after 24 hrs by two-fold serial dilution method; format: functional; settings: ATCC 25923, 24 h
DNA [7] = experiment: Competitive binding affinity to calf thymus DNA at 0.25 to 2 x 10^-5 mol/L by UV spectroscopy in presence of neutral red; format: nucleic-acid assay; settings: Bos taurus
DNA [8] = experiment: Binding affinity to calf thymus DNA by UV-vis spectroscopy; format: nucleic-acid assay; settings: Bos taurus
Method in brief: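 UV-vis absorption spectra of calf thymus DNA recorded with increasing concentrations of test compound. The DNA band at 260 nm was monitored for changes in intensity and wavelength.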

Escherichia coli [9] = experiment: Ratio of chloromycin MIC to compound MIC for Escherichia coli DH52 after 24 hrs by two-fold serial dilution method; format: functional

SMILES | Ratio (Aspergillus flavus [1]) | MIC (Saccharomyces cerevisiae) | MIC (Aspergillus flavus [2]) | MIC (Candida albicans) | MIC (Shigella dysenteriae) | MIC (Pseudomonas aeruginosa) | MIC (Escherichia coli [3]) | MIC [4] | MIC (Micrococcus luteus) | MIC (Bacillus subtilis) | MIC (Staphylococcus aureus [5]) | MIC (Staphylococcus aureus [6]) | Activity (DNA [7]) | K (DNA [8]) | Ratio (Escherichia coli [9])
CCCCCCCCn1cc(CN(Cc2cn(CCCCCCCC)nn2)N2C(=O)c3cccc4c(Br)ccc(c34)C2=O)nn1.Cl.Cl | 16 | > 512 µg/mL | 16 µg/mL | > 512 µg/mL | > 512 µg/mL | 512 µg/mL | 512 µg/mL | 512 µg/mL | > 512 µg/mL | > 512 µg/mL | > 512 µg/mL | > 512 µg/mL | – | – | –
CCCCCCCCn1cc(CN(Cc2cn(CCCCCCCC)nn2)N2C(=O)c3cccc4c(Br)ccc(c34)C2=O)nn1 | 16 | > 512 µg/mL | 16 µg/mL (≈ 23.6 µM) | > 512 µg/mL | > 512 µg/mL | 512 µg/mL (≈ 756 µM) | 512 µg/mL (≈ 756 µM) | > 512 µg/mL | > 512 µg/mL | > 512 µg/mL | > 512 µg/mL | > 512 µg/mL | – | – | –
O=C1c2cccc3c(Br)ccc(c23)C(=O)N1N(Cc1cn(Cc2ccc(Cl)c(Cl)c2)nn1)Cc1cn(Cc2ccc(Cl)c(Cl)c2)nn1 | – | – | – | – | – | – | – | – | – | – | – | – | Active | 2.34 ×10⁴ L/mol | –
O=C1c2cccc3c(Br)ccc(c23)C(=O)N1N(Cc1cn(Cc2cccc(Cl)c2)nn1)Cc1cn(Cc2cccc(Cl)c2)nn1 | – | 64 µg/mL (≈ 91.1 µM) | > 512 µg/mL | 64 µg/mL (≈ 91.1 µM) | > 512 µg/mL | 64 µg/mL (≈ 91.1 µM) | 2 µg/mL (≈ 2.85 µM) | > 512 µg/mL | > 512 µg/mL | 256 µg/mL (≈ 364 µM) | > 512 µg/mL | 256 µg/mL (≈ 364 µM) | – | – | 2
